Screens from PubChem BioAssay.
NPY Y2 blocker = blocks the human neuropeptide Y Y2 receptor; P49146; inhibition, % at 2.7 µM; actives 0.99% (n = 140,000); NPY-Y2 expressing cells, antagonist mode
Target sequence (P49146 whole entry, looked up): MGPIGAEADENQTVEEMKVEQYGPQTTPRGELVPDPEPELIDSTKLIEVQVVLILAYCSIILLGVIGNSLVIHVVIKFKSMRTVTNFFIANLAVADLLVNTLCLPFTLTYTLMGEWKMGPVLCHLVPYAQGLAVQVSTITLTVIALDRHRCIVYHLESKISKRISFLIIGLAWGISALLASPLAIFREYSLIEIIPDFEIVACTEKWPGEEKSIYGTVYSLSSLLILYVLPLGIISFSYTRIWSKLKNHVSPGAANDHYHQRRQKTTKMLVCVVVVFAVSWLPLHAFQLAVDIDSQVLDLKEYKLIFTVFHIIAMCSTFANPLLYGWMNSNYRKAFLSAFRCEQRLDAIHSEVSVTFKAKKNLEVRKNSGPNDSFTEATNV
NPY-Y1 PAM-ag = human NPY-Y1 potentiation or agonism, primary screen. NPY-Y1 expressing cells, potentiator/agonist activation. activation, % at 3.6 µM. actives 0.37% (n = 220,000). AID 1304; in the data active = activation above about 33%, passing the limit was not always enough;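 also: cells stimulated with NPY at EC10 then isoproterenol at EC100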
Target sequence (P25929 whole entry, looked up): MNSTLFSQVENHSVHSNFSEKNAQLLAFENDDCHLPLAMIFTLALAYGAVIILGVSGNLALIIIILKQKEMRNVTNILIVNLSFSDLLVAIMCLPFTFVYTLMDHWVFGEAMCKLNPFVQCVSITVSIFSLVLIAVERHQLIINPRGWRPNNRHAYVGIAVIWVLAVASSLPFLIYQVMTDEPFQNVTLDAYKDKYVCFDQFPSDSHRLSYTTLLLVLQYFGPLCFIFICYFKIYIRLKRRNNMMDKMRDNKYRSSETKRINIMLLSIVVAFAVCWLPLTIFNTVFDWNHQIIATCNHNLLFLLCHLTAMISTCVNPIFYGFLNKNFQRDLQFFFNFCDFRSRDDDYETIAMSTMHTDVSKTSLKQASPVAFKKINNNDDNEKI
NPY2 pot ag = potentiates or activates human NPY-Y2 receptor | activation, % at 3.6 µM | actives 0.45% (n = 220,000) | cells expressing NPY-Y2, potentiator/agonist read-out | AID 1359; in the data active = activation above about 27%;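 also: cells stimulated with NPY near EC25 plus isoproterenol at EC100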
RAM network inh = blocks the yeast RAM network | S. cerevisiae dse1pr::URA3 reporter, 5-FOA growth OD615, 2 d; analog-sensitive cbk1-as2 kinase mutant strain | actives 1.8% (n = 190,000) | inhibition, % at 50 µM;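 active = inhibition above a set limit, 3 SD over mean compound inhibition, cut at about 8.4% in these data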;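 also: inhibition rescues growth on 5-FOA so higher OD means more RAM inhibition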
NPY Y1 blocker = blocks the human neuropeptide Y Y1 receptor; P25929; inhibition, % at 3.6 µM; HEK293-CNG Y1 cells, membrane potential fluorescence; NPY at EC95, then isoproterenol; actives 1% (n = 200,000);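 active = inhibition above the campaign mean inhibition of all tested compounds plus 3 SD, cut at about 20% in these data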
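Test system – HEK293 Y1/CNG channel cell line · Also added – NPY agonist 25 nM, then isoproterenol 1 µM plus Ro 20-1724 25 µM · Compound dosing – one concentration, 3.6 µM, in 0.4% DMSO · Schedule – compound incubation 1 h at room temperature, readout 45 min post-stimulation · Technique – fluorescence, membrane potential probe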
Insulin prom inh = TRM-6 insulin promoter activity inhibition. TRM-6 cells, insulin promoter-eGFP reporter, imaging; reporter expression induced with tamoxifen. actives 0.9% (n = 130,000). inhibition, % at 2 µM. AID 1273;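 active = inhibition above the mean plus 3 SD, with well images judged a real hit on visual review, cut at about 60% in these data, passing the limit was not always enough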
NPY1 antag conf = human NPY-Y1 antagonism, confirmation; shares compounds with NPY Y1 blocker; HEK293-CNG NPY-Y1, membrane potential fluorescence, cAMP; NPY challenge against isoproterenol-raised cAMP; inhibition, % at 3.6 µM; actives 21% (n = 1,200); in the data active = inhibition above about 20%
NPY-Y2 antag ct = counter-screen for NPY-Y1 antagonists: human NPY-Y2 antagonism. actives 28% (n = 1,200). HEK293 NPY-Y2 CNG membrane potential fluorescence; cells given NPY, then isoproterenol. inhibition, % at 3.6 µM. shares compounds with NPY Y1 blocker. AID 1255
Numbers stand for hits. Only some compounds are listed: those with a hit (about 3.8% of all), similar ones and a draw of the others. Rule as the data show it, unless noted: active = inhibition above about 17%; inactive = the rest.

Results for CCC[N+](CC#Cc1ccccc1)(CCC)CC(=O)OCC ?
NPY Y2 blocker: inactive; NPY-Y1 PAM-ag: inactive; NPY2 pot ag: inactive; RAM network inh: inactive; NPY Y1 blocker: inactive

How did Fc1cccc(Cc2noc(CN3CCN(C4CCc5ccccc5C4)CC3)n2)c1 (stereo not given) do in these assays?
NPY-Y1 PAM-ag: inactive; NPY2 pot ag: inactive; RAM network inh: inactive; NPY Y1 blocker: 24; Insulin prom inh: inactive; NPY1 antag conf: inactive; NPY-Y2 antag ct: inactive

What do the screens show for `CC(=O)c1cccc(CN2CCCC(CCC(=O)NCc3ccc(C)o3)C2)c1` (stereo not given)?
NPY-Y1 PAM-ag: inactive; NPY2 pot ag: inactive; RAM network inh: inactive; NPY Y1 blocker: inactive; Insulin prom inh: inactive

Results for Cc1ccc(SCCC(=O)OCC(=O)NCC2CCCCC2)cc1 ?
NPY-Y1 PAM-ag: inactive; NPY2 pot ag: inactive; RAM network inh: inactive; NPY Y1 blocker: 36; Insulin prom inh: inactive; NPY1 antag conf: inactive; NPY-Y2 antag ct: inactive

How did COc1ccccc1CNC(=O)CN1C(=O)CSc2ccc(S(=O)(=O)N3CCCC3)cc21 do in these assays?
NPY-Y1 PAM-ag: inactive; NPY2 pot ag: inactive; RAM network inh: inactive; NPY Y1 blocker: inactive

Results for Cc1cc(/C=C2/SC(=S)N(c3cccc(C(F)(F)F)c3)C2=O)c(C)n1-c1cccnc1 ?
NPY Y2 blocker: inactive; NPY-Y1 PAM-ag: inactive; NPY2 pot ag: inactive; NPY Y1 blocker: 48.3; Insulin prom inh: inactive; NPY1 antag conf: 35.1; NPY-Y2 antag ct: 24.4

What do the screens show for `Cc1noc(C)c1CSc1nnc(-c2ccccc2F)n1CCc1ccccc1`?
NPY Y2 blocker: inactive; NPY-Y1 PAM-ag: inactive; NPY2 pot ag: inactive; RAM network inh: inactive; NPY Y1 blocker: 20; Insulin prom inh: inactive; NPY1 antag conf: inactive; NPY-Y2 antag ct: inactive

Results for O=C(COC(=O)CCSc1ccccc1)NCc1ccccc1 ?
NPY-Y1 PAM-ag: inactive; NPY2 pot ag: inactive; RAM network inh: inactive; NPY Y1 blocker: inactive

What do the screens show for `Cc1ccc(-c2nnc(N3CCC(C)CC3)c3ccccc23)cc1`?
NPY-Y1 PAM-ag: inactive; NPY2 pot ag: inactive; RAM network inh: inactive; NPY Y1 blocker: 29.2; Insulin prom inh: inactive; NPY1 antag conf: inactive; NPY-Y2 antag ct: inactive

How did Cc1ccc(-c2nnc(N3CCC(C)CC3)c3ccccc23)cc1C do in these assays?
NPY-Y1 PAM-ag: inactive; NPY2 pot ag: inactive; RAM network inh: inactive; NPY Y1 blocker: 26.3; NPY1 antag conf: inactive; NPY-Y2 antag ct: inactive

What do the screens show for `Cc1cc(/C=C2\SC(=S)N(Cc3ccco3)C2=O)c(C)n1-c1cccnc1`?
NPY Y2 blocker: inactive; NPY-Y1 PAM-ag: inactive; NPY2 pot ag: inactive; RAM network inh: inactive; NPY Y1 blocker: inactive; Insulin prom inh: inactive

How did Cc1ccsc1C(=O)C1CCCN(Cc2cccn2-c2ccc(Cl)cn2)C1 (stereo not given) do in these assays?
NPY-Y1 PAM-ag: inactive; NPY2 pot ag: inactive; RAM network inh: inactive; NPY Y1 blocker: 41; NPY1 antag conf: 42; NPY-Y2 antag ct: 38

Results for CCCCCCCn1c(=N)n(CC(O)c2ccco2)c2ccccc21 (stereo not given) ?
NPY-Y1 PAM-ag: inactive; NPY2 pot ag: inactive; RAM network inh: inactive; NPY Y1 blocker: 32.9; NPY1 antag conf: 24.5; NPY-Y2 antag ct: 23.5

Results for O=Cc1cn(-c2ccccc2)nc1-c1cc2cc(O)ccc2oc1=O ?
NPY Y2 blocker: inactive; NPY-Y1 PAM-ag: inactive; NPY2 pot ag: inactive; RAM network inh: inactive; NPY Y1 blocker: 22; Insulin prom inh: inactive; NPY1 antag conf: inactive; NPY-Y2 antag ct: inactive

What do the screens show for `COc1cccc(C2=NOC(C(=O)NCc3ccc(F)cc3)C2)c1` (stereo not given)?
NPY Y2 blocker: inactive; NPY-Y1 PAM-ag: inactive; NPY2 pot ag: inactive; RAM network inh: inactive; NPY Y1 blocker: 23.5; Insulin prom inh: inactive; NPY1 antag conf: inactive; NPY-Y2 antag ct: 23.8

What do the screens show for `CC(C)Cn1cc(C(=O)N2CCOCC2)c2c3ccccc3n(C)c2c1=O`?
NPY Y2 blocker: inactive; NPY-Y1 PAM-ag: inactive; NPY2 pot ag: inactive; RAM network inh: inactive; NPY Y1 blocker: inactive

How did CC(C)COc1ccc(S(=O)(=O)NNC(=O)c2cc3ccccc3o2)cc1 do in these assays?
NPY Y2 blocker: inactive; NPY-Y1 PAM-ag: inactive; NPY2 pot ag: inactive; RAM network inh: inactive; NPY Y1 blocker: inactive; Insulin prom inh: inactive

How did CCOC(=O)c1oc2c(c1C)C(=O)CCC2 do in these assays?
NPY Y2 blocker: inactive; NPY-Y1 PAM-ag: inactive; NPY2 pot ag: inactive; RAM network inh: inactive; NPY Y1 blocker: inactive; Insulin prom inh: inactive

What do the screens show for `CC(=O)Nc1ccc(Oc2nc(C)cc(C)n2)cc1`?
NPY Y2 blocker: inactive; NPY-Y1 PAM-ag: inactive; NPY2 pot ag: inactive; RAM network inh: inactive; NPY Y1 blocker: inactive; Insulin prom inh: inactive

What do the screens show for `O=C(Nc1ccc(F)cc1)c1sc2cc(C(F)(F)F)cnc2c1-c1cccs1`?
NPY Y2 blocker: inactive; NPY-Y1 PAM-ag: inactive; NPY2 pot ag: inactive; RAM network inh: inactive; NPY Y1 blocker: 22.9; Insulin prom inh: inactive; NPY1 antag conf: inactive; NPY-Y2 antag ct: inactive

How did Cc1cc(NC(=O)CSc2nc3ccccc3c(=O)n2C2CCCC2)no1 do in these assays?
NPY Y2 blocker: inactive; NPY-Y1 PAM-ag: inactive; NPY2 pot ag: inactive; RAM network inh: inactive; NPY Y1 blocker: 33.2; Insulin prom inh: inactive; NPY1 antag conf: inactive; NPY-Y2 antag ct: inactive

Results for Cc1ccc(-n2c(SCc3ccc(C#N)cc3)nnc2-c2ccccn2)cc1 ?
NPY Y2 blocker: inactive; NPY-Y1 PAM-ag: inactive; NPY2 pot ag: inactive; RAM network inh: inactive; NPY Y1 blocker: inactive

Results for Cc1cc2oc(C(=O)NCc3ccc4c(c3)OCO4)c(C)c2cc1C ?
NPY Y2 blocker: inactive; NPY-Y1 PAM-ag: inactive; NPY2 pot ag: inactive; RAM network inh: inactive; NPY Y1 blocker: 28; Insulin prom inh: inactive; NPY1 antag conf: 23; NPY-Y2 antag ct: 18

What do the screens show for `CCOC(=O)c1ccc(N2C(=O)CC(N(Cc3ccc4c(c3)OCO4)C(=O)Nc3ccccc3)C2=O)cc1` (stereo not given)?
NPY Y2 blocker: inactive; NPY-Y1 PAM-ag: inactive; NPY2 pot ag: inactive; RAM network inh: inactive; NPY Y1 blocker: inactive; Insulin prom inh: inactive

What do the screens show for `CO/N=C(\c1nonc1N)N1CCN(c2ccc(Cl)cc2[N+](=O)[O-])CC1`?
NPY Y2 blocker: inactive; NPY-Y1 PAM-ag: inactive; NPY2 pot ag: inactive; RAM network inh: inactive; NPY Y1 blocker: 24; Insulin prom inh: inactive; NPY1 antag conf: inactive; NPY-Y2 antag ct: inactive
